# Experimental data as given in ChEMBL document CHEMBL1135821, “Unique overlap in the prerequisites for thrombin inhibition and oral bioavailability resulting in potent oral antithrombotics” (J Med Chem, 2002).
# Key:
# Prothrombin [1] = molecular target: T1, Prothrombin (Homo sapiens, UniProt P00734); assay: Inhibitory activity against thrombin.
# [2] = Half life value determined in dog; assay type: ADME, Canis lupus familiaris; settings: in vivo
# Method in brief: (§1)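 Elimination half-life after IV dosing of cannulated rats (275-325 g) or dogs, at least six EDTA plasma samples. Plasma samples diluted in Tris-NaCl pH 7.4, incubated 2 min with 0.5 U/mL human thrombin, then S-2238 added. ΔOD405 taken between 2 and 22 min and read against a calibration of compound spiked in pooled plasma. Fitted by iterative Simplex procedure.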
# [3] = Oral bioavailability; assay type: ADME, organism-based; settings: eutheria, in vivo
# Method in brief: (§2)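 Rats (275-325 g) with jugular cannula placed under methohexital one day earlier; dogs dosed by both routes with at least 2 weeks wash-out. IV and oral gavage in separate rats. At least six blood samples in EDTA. Plasma anti-IIa activity measured with S-2238 against a compound-spiked plasma calibration. %F = PO AUC divided by dose-normalized mean IV AUC ×100, AUC by trapezium rule.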
# [4] = Bioavailability in dog determined; assay type: ADME, organism-based, Canis lupus familiaris; settings: in vivo; method in brief: as §2
# Prothrombin [5] = molecular target: T1, Prothrombin; assay: Antithrombotic potency in the Aortic flow model in rats was reported; assay type: functional; settings: Rattus norvegicus; target entry is the homologue from another species
# Method in brief: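 Rats (350-500 g body wt) were weighed. A silk thread (size 4/0, uncoated), knotted twice and protruding 3 mm from a catheter, was introduced via the left common carotid artery and positioned in the aorta. The carotid was clamped and the iliac clamp released. After 10 min of blood circulation, the thread was removed and rinsed, and thrombus weight and length were measured.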
# [6] = Clearance was reported; assay type: ADME, organism-based; settings: in vivo
# [7] = Half life value in wistar rats; assay type: ADME, organism-based; settings: rat, in vivo; method in brief: as §1
# [8] = Half life was reported; assay type: ADME
# [9] = Bioavailability in rat; assay type: ADME, organism-based; settings: in vivo; method in brief: as §2
# [10] = Half life value in rat was determined; assay type: ADME, organism-based; settings: in vivo; method in brief: as §1
# [11] = Bioavailability in dog; assay type: ADME, organism-based, Canis lupus familiaris; settings: in vivo; method in brief: as §2
# [12] = Half life value in dog was determined; assay type: ADME, organism-based, Canis lupus familiaris; settings: in vivo; method in brief: as §1
# [13] = Bioavailability determined in rat; assay type: ADME, organism-based; settings: in vivo; method in brief: as §2
# [14] = Bioavailability in rat (Wistar); assay type: ADME, organism-based; settings: in vivo; method in brief: as §2
smiles,measurement,setting,value
O=C(c1nccs1)[C@H](CCCCO)NC(=O)[C@@H]1CCCN1C(=O)CC(c1ccccc1)c1ccccc1,Ki,Prothrombin [1],> 1000 nM
NCCCC[C@H](NC(=O)[C@@H]1CCCN1C(=O)[C@@H](CC1CCCCC1)NCC(=O)O)C(=O)C(=O)O,half-life,[2],78 min
same,Ki,Prothrombin [1],0.29 nM
same,bioavailability,[3],39%
same,bioavailability,[4],24%
same,ED50 (nM min-1 kg-1),Prothrombin [5],7.5
same,clearance,[6],0.417 mL/min
same,half-life,[7],19 min
NCCCC[C@H](NC(=O)[C@@H]1CCCN1C(=O)[C@@H](CC1CCCCC1)NCC(=O)O)C(=O)c1ncco1,Ki,Prothrombin [1],0.42 nM
same,half-life,[8],< 5 min
same,bioavailability,[3],28%
NC(N)=NCCC[C@@H]1NC(=O)[C@@H]2CCCN2C(=O)[C@@H](NC=O)CNC(=O)/C=C/[C@H](Cc2ccc(O)cc2)NC(=O)[C@@H](Cc2ccccc2)NC(=O)C1=O [CYCLOTHEONAMIDE A],Ki,Prothrombin [1],1 nM
NCCCC[C@H](NC(=O)CN(C(=O)[C@H](N)CC1CCCCC1)C1CC1)C(=O)c1nccs1,Ki,Prothrombin [1],13 nM
NCCCC[C@H](NC(=O)[C@@H]1CC2CCCCC2N1C(=O)[C@@H](CC1CCCCC1)NCC(=O)O)C(=O)C(=O)O (stereo partly drawn),Ki,Prothrombin [1],0.82 nM
same,bioavailability,[9],25%
same,half-life,[10],8 min
NC(N)=NCCC[C@H](NC(=O)[C@@H]1CCCN1C(=O)[C@@H](N)Cc1ccccc1)C(=O)c1nccs1,Ki,Prothrombin [1],0.3 nM
same,half-life,[8],5 min
same,bioavailability,[3],< 5%
NCCCC[C@H](NC(=O)[C@@H]1CCCN1C(=O)CC(c1ccccc1)c1ccccc1)C(=O)c1nccs1,Ki,Prothrombin [1],204 nM
CC(C)OC(=O)C(=O)[C@H](CCCCN)NC(=O)[C@@H]1CCCN1C(=O)[C@@H](CC1CCCCC1)NCC(=O)O,bioavailability,[11],71%
same,Ki,Prothrombin [1],1.1 nM
same,half-life,[12],108 min
same,bioavailability,[9],32%
same,half-life,[10],58 min
NCCCC[C@H](NC(=O)[C@@H]1CCCCN1C(=O)[C@@H](CC1CCCCC1)NCC(=O)O)C(=O)C(=O)O,Ki,Prothrombin [1],0.29 nM
same,bioavailability,[13],6%
same,half-life,[7],5 min
NCCCC[C@H](NC(=O)CN(C(=O)[C@@H](CC1CCCCC1)NCC(=O)O)C1CCCC1)C(=O)C(=O)O,Ki,Prothrombin [1],0.21 nM
same,bioavailability,[9],2%
same,half-life,[10],18 min
NCCCC[C@H](NC(=O)[C@@H]1CCCN1C(=O)[C@@H](CC1CCCCC1)NCC(=O)O)C(=O)c1nccs1,Ki,Prothrombin [1],2.6 nM
same,half-life,[8],23 min
same,bioavailability,[3],23%
same,ED50 (nM min-1 kg-1),Prothrombin [5],19
NCCCC[C@H](NC(=O)[C@@H]1C=CCN1C(=O)[C@@H](CC1CCCCC1)NCC(=O)O)C(=O)C(=O)O,bioavailability,[11],68%
same,Ki,Prothrombin [1],0.33 nM
same,bioavailability,[14],37%
same,half-life,[14],32 min
same,half-life,[7],22 min
NCCCC[C@H](NC(=O)[C@@H]1CCCN1C(=O)[C@H](N)CC1CCCCC1)C(=O)C(=O)O,Ki,Prothrombin [1],0.14 nM
same,half-life,[8],9 min
same,bioavailability,[3],9%
CC1(C)CCN(C(=O)[C@@H](CC2CCCCC2)NCC(=O)O)[C@@H]1C(=O)N[C@@H](CCCCN)C(=O)C(=O)O,Ki,Prothrombin [1],376 nM
COc1ccc2ccc(S(=O)(=O)N[C@@H](CCCCN)C(=O)N3CCC(C)CC3)cc2c1,Ki,Prothrombin [1],> 1000 nM
NCCCC[C@H](NC(=O)[C@@H]1CCCN1C(=O)[C@H](N)Cc1ccccc1)C(=O)c1nccs1,Ki,Prothrombin [1],146 nM
NCCCC[C@H](NC(=O)CN(C1CC1)C1Cc2ccccc2C1)C(=O)c1nccs1,Ki,Prothrombin [1],> 1000 nM
CC1CNc2c(cccc2S(=O)(=O)N[C@@H](CCCNC(=N)N)C(=O)N2CC[C@@H](C)C[C@@H]2C(=O)O)C1 (stereo partly drawn) [ARGATROBAN],bioavailability,[3],27%
NCCCC[C@H](NC(=O)[C@@H]1CCCN1C(=O)[C@@H](CC1CCCCC1)NCC(=O)O)C(=O)C(=O)NCCc1ccccc1,Ki,Prothrombin [1],0.84 nM
same,bioavailability,[9],23%
same,half-life,[10],17 min
CCS(=O)(=O)N[C@H](CC1CCCCC1)C(=O)N1CCC[C@H]1C(=O)N[C@@H](CCCCN)C(=O)c1nccs1,Ki,Prothrombin [1],2 nM
COc1ccc2ccc(S(=O)(=O)N[C@@H](CCCCN)C(=O)c3nccs3)cc2c1,Ki,Prothrombin [1],> 1000 nM
NCCCC[C@H](NC(=O)[C@@H]1CCCN1C(=O)[C@H](N)CC1CCCCC1)C(=O)c1nccs1,Ki,Prothrombin [1],3.5 nM
same,bioavailability,[14],< 5%
same,half-life,[7],17 min
NCCCC[C@H](NC(=O)[C@@H]1CCN1C(=O)[C@@H](CC1CCCCC1)NCC(=O)O)C(=O)C(=O)O,half-life,[2],42 min
same,bioavailability,[11],1%
same,Ki,Prothrombin [1],0.5 nM
same,bioavailability,[14],15%
same,half-life,[7],21 min
NCCCC[C@H](NC(=O)[C@@H]1CCCN1C(=O)[C@H](N)Cc1ccccc1)C(=O)C(=O)O,Ki,Prothrombin [1],1.4 nM
NCCCC[C@H](NC(=O)[C@@H]1CCCN1C(=O)[C@H](CC(=O)O)NS(=O)(=O)Cc1ccccc1)C(=O)C(=O)O,Ki,Prothrombin [1],15 nM
